High-throughput results as filed in PubChem BioAssay.
PKA-R1A act = activators of PKA-R1A complex. P00514+P68181. PKA-R1A dissociation, Cy5-IP20 fluorescence polarization; scaled: DMSO 0%, 113 µM cGMP 100%. activation, % at 11.4 µM. 340,000 compounds, 0.083% hits. AID 504707;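 active = percent activation above the mean of all tested compounds plus 3 SD, cut at about 19% in these data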;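 also: higher means more PKAc released from R1A so a rise in polarization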
PKA-R2B act = activators of human PKA-R2B complex | PKA-R2B holoenzyme dissociation, Cy5-IP20 fluorescence polarization; R2B truncated from residue 108, S112A mutant; 0% DMSO only, 100% 113 µM cGMP | P22694+P31323 | activation, % at 11.4 µM | AID 504700 | 340,000 compounds, 0.079% hits;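 active = activation above a cutoff set at the mean over all compounds plus 3 SD, cut at about 18% in these data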;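 also: higher means more holoenzyme dissociation and a rise in polarization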
Target sequence (P31323 whole entry, looked up, other chains not shown, the tested form may be a part): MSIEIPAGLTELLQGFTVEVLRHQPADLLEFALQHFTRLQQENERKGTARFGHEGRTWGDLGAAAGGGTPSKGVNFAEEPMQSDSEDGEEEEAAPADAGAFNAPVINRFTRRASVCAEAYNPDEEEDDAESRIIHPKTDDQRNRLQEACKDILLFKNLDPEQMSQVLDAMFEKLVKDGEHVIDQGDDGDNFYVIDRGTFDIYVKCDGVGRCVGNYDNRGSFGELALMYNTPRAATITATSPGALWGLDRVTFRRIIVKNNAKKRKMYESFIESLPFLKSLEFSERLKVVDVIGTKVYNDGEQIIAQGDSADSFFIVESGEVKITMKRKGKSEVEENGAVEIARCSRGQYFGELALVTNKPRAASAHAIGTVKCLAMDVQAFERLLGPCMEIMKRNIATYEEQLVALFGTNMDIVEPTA
MsrA inh = bovine MsrA inhibition; inhibition, % at 15.5 µM; purified bovine MsrA, absorbance read-out; 360,000 compounds, 0.75% hits; AID 651718;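 also: 0% = vehicle wells with enzyme and 100% = reference inhibitor wells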
IMP-1 inhibitor = inhibitors of Pseudomonas aeruginosa IMP-1 metallo-beta-lactamase; purified IMP-1, nitrocefin hydrolysis, epi-absorbance fluorescence; inhibition, % at 5.6 µM; AID 1556; 290,000 compounds, 0.45% hits;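 active = inhibition above the mean plus 3 SD of all compounds in the same screening run, cut at about 4.5% in these data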;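 also: 0% = IMP-1 with DMSO and 100% = DMSO wells lacking enzyme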
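Material – recombinant IMP-1 enzyme, purified · Amount – IMP-1 0.2 nM before substrate addition · Medium – HEPES buffer pH 7.1 with ZnSO4 and Brij 35 · Timing – 25 °C, 15 min preincubation, 25 min reaction · Measured by – plate fluorescence quenching by hydrolysis product, ex 480/em 530 nm · Read-out – percent enzyme inhibition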
VIM-2 inhibitor = inhibitors of Pseudomonas aeruginosa VIM-2 metallo-beta-lactamase; purified VIM-2, nitrocefin hydrolysis, epi-absorbance fluorescence; inhibition, % at 5.6 µM; 290,000 compounds, 0.89% hits; AID 1527;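 active = inhibition above the mean of all tested compounds plus 3 SD, cutoff set per screening run, cut at about 7.5% in these data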;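 also: red hydrolysis product quenches plate fluorescence so inhibitors raise well fluorescence; 0% = enzyme with DMSO and 100% = DMSO without enzyme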
MsrA act = activators of bovine methionine sulfoxide reductase A; purified bovine MsrA, absorbance read-out; activation, % at 10.6 µM; 360,000 compounds, 0.3% hits; in the data active = activation above about 7.5%;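 also: 0% = vehicle and 100% = reference activator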
MsrA conf = confirmation of bovine MsrA inhibitors. shares compounds with MsrA inh. purified bovine MsrA, absorbance read-out. inhibition, % at 15.5 µM. 2,300 compounds, 41% hits. AID 651822;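 also: coupled to thioredoxin reductase with NADPH and selenocystamine and DMSO as substrate; 0% = vehicle only and 100% = full effect of reference inhibitor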
The depositor's hits bear a star; . = not tested or not shown. A selection: hits, their analogues and other compounds. The true share with any hit is near 2.1%. Rule as the data show it, unless noted: active = inhibition above about 4.5%; inactive = the rest.

SMILES	PKA-R1A act	PKA-R2B act	MsrA inh	IMP-1 inhibitor	VIM-2 inhibitor	MsrA act	MsrA conf
COc1ccc(NC(=O)C2(C)CCN2CC2CCCCC2)cc1OC (stereo unspecified)	.	.	1.1	.	.	-3.9	.
CC1Cc2ccccc2N1C1=CC(=O)CCC1 (stereo unspecified)	-4.3	-14.2	5.5*	0.6	0.4	-3.6	5.4*
CCN(CC)c1ccc2nc3c4ccccc4c(=O)cc-3oc2c1	.	.	1.0	0.4	6.9	.	.
Cc1nn2c(=O)cc(CSc3ccccc3NC(=O)c3ccccc3F)nc2s1	9.0	-5.0	4.7*	-1.4	6.0	-4.9	3.0
COc1ccc(/C=C(\C#N)C(=O)NC(C)c2ccccc2)cc1O (stereo unspecified)	2.0	10.3	4.9*	-1.5	0.1	-5.6	3.0
COC(=O)c1sc(S(=O)(=O)Nc2ccc(C)c(C)c2)c(C(=O)OC)c1C	-0.7	-10.8	6.1*	1.0	2.4	-11.4	5.7*
N#Cc1ccc(S(=O)(=O)NC2CCCCNC2=O)cc1 (stereo unspecified)	-2.2	10.9	0.1	-1.2	-1.0	-3.1	.
O=C(Nc1cccc(C(=O)O)c1)/C(=C\c1ccc2c(c1)OCO2)NC(=O)c1ccccc1Cl	6.7	5.5	5.5*	-1.5	1.5	-2.6	2.6
COc1cc(/C=N/Nc2cc(C)nc(NS(=O)(=O)c3ccccc3)n2)ccc1O	0.5	-4.7	7.4*	-2.5	-1.1	-6.6	6.9*
Cc1coc2cc3oc(=O)c(CCC(=O)NCc4ccccn4)c(C)c3cc12	6.6	7.7	1.3	-3.8	-1.8	-3.5	.
O=C(O)C1OC1(c1ccccc1Cl)c1ccccc1Cl (stereo unspecified)	3.2	-5.0	0.4	.	.	-0.4	.
CCCCN(CC)CCCNC(=O)CC1Oc2ccccc2NC1=O (stereo unspecified)	7.5	3.4	1.0	-1.9	-2.9	-2.3	.
COCCN(C(=O)c1ccc(-c2ccc([N+](=O)[O-])cc2)o1)c1c(N)n(CC(C)C)c(=O)[nH]c1=O	-3.2	-2.2	4.7*	.	.	-4.1	4.6*
CC1(C)CC(=O)C2=C(C1)Nc1ccccc1NC2c1cccnc1 (stereo unspecified)	10.1	1.3	5.4*	.	.	-12.5	3.9
CC1CC(=O)C2=C(C1)Nc1ccccc1N(C(=O)COc1ccccc1)C2c1ccco1 (stereo unspecified)	-12.8	7.9	3.2	-0.1	-1.4	-8.0	.
O=C(N1CCc2cc(S(=O)(=O)NC[C@H]3O[C@@H](n4ccc(=O)[nH]c4=O)[C@H](O)[C@@H]3O)ccc2C1)C(F)(F)F	3.3	-5.4	-0.5	.	.	-2.1	.
Cc1c(O)c(CN2CCCCC2)cc2c1oc(=O)c1ccccc12	-10.1	3.6	0.8	-1.7	5.5	-0.9	.
O=C(O)CNC(=O)/C(=C\c1ccc2c(c1)OCO2)NC(=O)c1ccc(Br)cc1	.	.	2.5	-3.9	-3.1	-3.0	.
CCc1nc2ccc(C(=O)NCCOc3ccc(OC)cc3)cn2c1N(C)C(=O)C1CCCCC1	.	.	-0.2	.	.	-0.4	.
CCNC(=O)C1(C)CCCN(C(=O)c2csc3ccccc23)C1 (stereo unspecified)	.	.	1.0	.	.	-0.6	.
Cc1ccc(C2NC(=S)NC3=C2C(=O)CC(C)(C)C3)cc1 (stereo unspecified)	7.9	-11.1	4.8*	-2.3	-0.6	4.8	1.1
O=C(N/N=C\c1c[nH]c2ccccc12)c1ccc(O)cc1	8.6	1.4	5.3*	-4.0	-3.3	-5.0	4.1
NC(N)=NC1=NC(=O)/C(=C/c2ccccc2-n2cccn2)S1	7.0	2.9	5.3*	-4.2	-1.6	-6.1	2.5
O=C(COC(=O)c1ccco1)NC12CC3CC(CC(C3)C1)C2	-7.1	-6.3	2.8	.	.	-3.1	.
CC(C)CCN1C(=O)CSCC1(C)C(=O)NC(C)C (stereo unspecified)	.	.	-0.3	.	.	.	.
CCOC(=O)C1=C(O)/C(=C/c2ccc(-c3ccccc3C(=O)O)o2)SC1=Nc1ccc(C)cc1	-1.1	12.1	0.3	.	.	-13.3	.
CCOC(=O)c1cccc(S(=O)(=O)N(CCO)Cc2cc3cc(OC)c(OC)cc3[nH]c2=O)c1	2.5	-10.0	5.1*	-2.2	0.6	-6.0	1.9
